From publication PMC9306536 (Clinical Pharmacology in Drug Development, 2022)
Like-named read-outs stand apart in the source and are kept apart here. One block for each compound: values may come before it.

How the values were obtained:
[1] = cited from earlier work
[2] = cited from earlier work; remark: listed apart in the source
[3] = Hyperphosphatemia in patients of the population PK dataset; type: in vivo, human
Procedure, shortened: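 Pooled patients from three open-label trials on once-daily oral dosing: phase 1/2 advanced malignancies (1–20 mg escalation, 9 or 13.5 mg expansion; monotherapy or combination; 2-weeks-on/1-week-off or continuous, 21-day cycles; N = 157); Japanese phase 1 (9 or 13.5 mg, intermittent; N = 25); phase 2 cholangiocarcinoma (13.5 mg, 2-weeks-on/1-week-off; N = 136). Hyperphosphatemia scored after treatment.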

[4] = cited from earlier work; remark: listed apart in the source
[5] = cited from earlier work; remark: listed apart in the source
[6] = cited from earlier work; remark: listed apart in the source
[7] = cited from earlier work; remark: listed apart in the source
[8] = cited from earlier work; remark: listed apart in the source
[9] = cited from earlier work; remark: listed apart in the source
[10] = fed state (high-fat and high-calorie diet); ref data on file; cited from earlier work
[11] = Population PK analysis of pemigatinib in patients with advanced malignancies; type: in vivo, human
Procedure, shortened: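 Sampling was rich in phase 1 and sparse in phase 2. Values <1 nM (LLOQ) were excluded. Log-transformed data were fitted with 1-/2-compartment models with first-order absorption and linear elimination. Covariates were GAM-screened, then added and removed stepwise in NONMEM. 95% CIs came from a 500-run bootstrap, with VPC.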

[12] = final model covariate coefficient
[13] = final model covariate power term
[14] = final population PK model, Table 4

Structure (SMILES): CCN1C(=O)N(c2c(F)c(O)cc(OC)c2F)Cc2cnc3[nH]c(CN4CCOCC4)cc3c21 [M2, O‐desmethyl pemigatinib]
- share of the metabolite burden in urine and feces ([1]; M2 and its secondary metabolites (M7, M8, and M9) together, ref data on file): 76.9%

- Hyperphosphatemia, Yes ([3]; N = 318): 215 (67.6) n (%)
- patients who developed hyperphosphatemia after treatment ([3]; patients included in this analysis (N = 318)): ~68%
- CL/F with moderate CYP3A4 inducer higher than pemigatinib alone ([11]; 1 patient): ≈ 100%
- CL/F ([11]; base structural model): 10.7 L/h
- IIV for Vc/F ([11]; base structural model): 44.6 % CV
- IIV for Vp/F ([11]; base structural model): 37.3 % CV
- IIV for ka ([11]; base structural model): 133 % CV
- Q/F ([11]; base structural model): 14.5 L/h
- Vc/F ([11]; base structural model): 134 L
- Vp/F ([11]; base structural model): 87.0 L
- first-order ka ([11]; base structural model): 0.997 h⁻¹
- CL/F of pemigatinib alone ([11]; comparator for the patient on a moderate CYP3A4 inducer): 11.7 L/h
- predicted Cmax steady state (Cmax,ss) ([11]; female patients): 96.53 ng/mL
- Magnitude of Interindividual Variability of CL/F ([11]; final model): 43.4 %CV
- Magnitude of Interindividual Variability of Vc/F ([11]; final model): 35.1 %CV
- Magnitude of Interindividual Variability of ka ([11]; final model): 127 %CV
- contribution of sex to the change of oral clearance ([11]; final model): < 20%
- decrease of typical CL/F by phosphate binder coadministration ([11]; final model): 14.1%
- increase of typical Vc/F by proton pump inhibitor coadministration ([11]; final model): 24.4%
- typical CL/F, males higher compared with females ([11]; final model): 19.0%
- typical ka, males lower compared with females ([11]; final model): 56.5%
- Proton pump inhibitor on Vc/F, Population Mean [11, 12]: –0.244
- Sex (male vs female) on CL, Population Mean [11, 12]: 0.190
- typical apparent volume of distribution of the peripheral compartment (Vp/F) ([11]; final model, 73.3-kg patient): 80.1 L
- typical ka ([11]; final model, female patients): 1.49 h⁻¹
- typical absorption rate constant (ka) ([11]; final model, females): 1.49 L/h
- typical oral clearance (CL/F) ([11]; final model, females): 10.3 L/h
- CL/F, Population Mean [11, 14]: 9.00 L/h
- Q/F, Population Mean [11, 14]: 16.0 L/h
- Vc/F, Population Mean [11, 14]: 161 L
- Vp/F, Population Mean [11, 14]: 80.1 L
- ka, Population Mean [11, 14]: 1.49 h⁻¹
- increase of typical CL/F by coadministration with a weak CYP3A4 inducer ([11]; full multivariate PK model (covariate removed from final model)): 24.2%
- Vd/F ([11]; human, plasma, oral): 122 L
- half-life ([11]; human, plasma, oral): 16 h
- increase in Cmax,ss, female vs male patients ([11]; post hoc estimates): 27%
- Cmax ([11]; read-out: predicted Cmax steady state (Cmax,ss), female patients): 198 nM
- post hoc-estimated CL/F ([11]; the 1 patient with concomitant moderate CYP3A4 inducer): 22.8 L/h
- geometric mean CL/F ([11]; this population PK analysis): 10.9 L/h
Structure (SMILES): CCN1C(=O)N(c2c(F)c(OC)cc(OC)c2F)Cc2cnc3[nH]c(CN4CCOCC4)cc3c21 [pemigatinib, Pemigatinib]
- pemigatinib AUC increase ([2]; coadministered with itraconazole (strong CYP3A4 inhibitor)): ≈ 90%
- pemigatinib AUC decrease ([2]; coadministered with rifampin (strong CYP3A4 inducer)): 85%
- renal clearance, % of total clearance [4]: 1%
- exposure geometric mean ratio vs normal renal function ([4]; end-stage renal disease after hemodialysis): 91.3%
- exposure geometric mean ratio vs normal renal function ([4]; end-stage renal disease before hemodialysis): 76.8%
- pemigatinib AUC increase ([4]; patients with severe renal impairment): 59%
- pemigatinib AUC increase ([5]; patients with moderate hepatic impairment): 46%
- pemigatinib AUC increase ([5]; patients with severe hepatic impairment): 74%
- DDI with a weak CYP3A4 inhibitor ([6]; PBPK modeling): no DDI
- predicted decrease in AUC ([6]; coadministered with a strong or moderate CYP3A4 inducer, data on file): > 50%
- predicted increase in AUC ([6]; coadministered with a strong or moderate CYP3A4 inhibitor, data on file): > 50%
- reduction of AUC ([6]; coadministration of moderate CYP3A4 inducers): > 50%
- Biopharmaceutics Classification System class [7]: Class II
- permeability [7]: high
- solubility [7]: pH‐dependent
- accumulation ratio for AUC0-24 [8]: ≈ 1.6
- terminal elimination half-life [8]: ≈ 15 hours
- pharmacokinetics linearity ([8]; dose range of 1 to 20 mg): linear
- renal clearance, % of total clearance ([1]; Introduction, no reference given): 1.19%
- predominant clearance pathway in humans ([1]; in vitro and in vivo data, no reference given): liver metabolism
- administered radioactive dose recovered as unchanged pemigatinib in feces ([1]; ref data on file): 1.3%
- known metabolites, share of total radioactivity ([1]; ref data on file): 72%
- effect on the overall exposure of pemigatinib ([9]; coadministration with esomeprazole or ranitidine): modest effect
- AUC decrease ([9]; with esomeprazole (PPI)): 8%
- AUC increase ([9]; with ranitidine (H2-receptor antagonist)): 3%
- delay of median time to Cmax [10]: 4.02 h
- Body weight (median = 73.3 kg) on Vc/F, Population Mean [11, 13]: 0.738
- Body weight on Vp/F, Population Mean [11, 13]: 1.22
